ChEMBL document CHEMBL3877267, “Synthesis, biological evaluation and molecular modeling of 1-oxa-4-thiaspiro- and 1,4-dithiaspiro[4.5]decane derivatives as potent and selective 5-HT1A receptor agonists” (Eur J Med Chem, 2017)
Calls of active or inactive are those of the source. No cut-off for these calls is given here.

What was measured:
[1] = Cytotoxicity against human SH-SY5Y cells assessed as reduction in cell viability after 24 hrs by MTT assay; type: toxicity, cell-based
Summary of the method: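 SH-SY5Y cells in DMEM with 10% heat-inactivated FBS, 2 mM L-glutamine, penicillin/streptomycin, 37 °C, 5% CO2; seeded 10,000 cells/well and incubated overnight. Compounds added at 0.1-100 μM for 24 h at 37 °C. MTT (0.5% w/v) added for 3 h, cells lysed in DMSO/EtOH 1:1, absorbance at 570 nm. IC50 taken as the concentration giving 50% growth inhibition.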

[2] = target: T1, Alpha-1A adrenergic receptor (Homo sapiens, UniProt P35348); assay: Displacement of [3H]prazosin from recombinant human alpha1a adrenergic receptor expressed in CHO cell membranes after 30 mins by TopCount liquid scintillation counting method
T1 sequence (P35348 whole entry): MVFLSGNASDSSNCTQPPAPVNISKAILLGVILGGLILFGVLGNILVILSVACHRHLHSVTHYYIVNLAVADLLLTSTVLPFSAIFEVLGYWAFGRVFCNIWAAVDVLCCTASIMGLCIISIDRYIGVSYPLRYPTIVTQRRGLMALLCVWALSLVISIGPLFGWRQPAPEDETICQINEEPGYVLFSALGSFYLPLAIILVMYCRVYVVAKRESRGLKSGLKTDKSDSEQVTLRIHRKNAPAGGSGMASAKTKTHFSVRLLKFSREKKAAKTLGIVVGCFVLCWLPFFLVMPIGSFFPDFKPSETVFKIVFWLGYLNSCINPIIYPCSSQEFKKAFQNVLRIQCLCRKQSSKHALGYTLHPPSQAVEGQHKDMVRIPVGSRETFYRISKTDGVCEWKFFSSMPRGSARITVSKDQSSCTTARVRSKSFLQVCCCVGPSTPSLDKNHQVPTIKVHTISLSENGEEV
Summary of the method: (§1)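 Membranes from CHO cells stably expressing each human α1 subtype (70 µg protein), incubated in 50 mM Tris pH 7.4 with 0.1–0.4 nM [3H]prazosin and competitor (1 pM–1 µM) for 30 min at 25 °C. Nonspecific binding defined with 10 µM tamsulosin. Filtration and scintillation counting.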

[3] = target: T2, Alpha-1D adrenergic receptor (Homo sapiens, UniProt P25100); assay: Displacement of [3H]prazosin from recombinant human alpha1d adrenergic receptor expressed in CHO cell membranes after 30 mins by TopCount liquid scintillation counting method; summary of the method: as §1
T2 sequence (P25100 whole entry): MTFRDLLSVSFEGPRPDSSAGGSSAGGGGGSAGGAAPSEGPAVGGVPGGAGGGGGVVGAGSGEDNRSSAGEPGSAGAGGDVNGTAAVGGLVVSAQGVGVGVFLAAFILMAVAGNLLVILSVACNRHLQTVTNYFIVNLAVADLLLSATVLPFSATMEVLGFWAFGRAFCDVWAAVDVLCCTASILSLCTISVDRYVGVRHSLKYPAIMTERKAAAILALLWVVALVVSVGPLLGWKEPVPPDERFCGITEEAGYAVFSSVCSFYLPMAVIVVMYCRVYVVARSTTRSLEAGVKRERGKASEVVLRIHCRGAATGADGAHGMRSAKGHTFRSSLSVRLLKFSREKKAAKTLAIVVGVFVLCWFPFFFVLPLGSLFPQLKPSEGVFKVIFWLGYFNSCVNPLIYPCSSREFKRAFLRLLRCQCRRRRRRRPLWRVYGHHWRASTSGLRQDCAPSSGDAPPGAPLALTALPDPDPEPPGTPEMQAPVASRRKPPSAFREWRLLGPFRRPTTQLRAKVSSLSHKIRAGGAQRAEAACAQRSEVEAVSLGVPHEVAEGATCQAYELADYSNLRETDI

[4] = target: T3, Alpha-1B adrenergic receptor (Homo sapiens, UniProt P35368); assay: Displacement of [3H]prazosin from recombinant human alpha1b adrenergic receptor expressed in CHO cell membranes after 30 mins by TopCount liquid scintillation counting method
T3 sequence (P35368 whole entry): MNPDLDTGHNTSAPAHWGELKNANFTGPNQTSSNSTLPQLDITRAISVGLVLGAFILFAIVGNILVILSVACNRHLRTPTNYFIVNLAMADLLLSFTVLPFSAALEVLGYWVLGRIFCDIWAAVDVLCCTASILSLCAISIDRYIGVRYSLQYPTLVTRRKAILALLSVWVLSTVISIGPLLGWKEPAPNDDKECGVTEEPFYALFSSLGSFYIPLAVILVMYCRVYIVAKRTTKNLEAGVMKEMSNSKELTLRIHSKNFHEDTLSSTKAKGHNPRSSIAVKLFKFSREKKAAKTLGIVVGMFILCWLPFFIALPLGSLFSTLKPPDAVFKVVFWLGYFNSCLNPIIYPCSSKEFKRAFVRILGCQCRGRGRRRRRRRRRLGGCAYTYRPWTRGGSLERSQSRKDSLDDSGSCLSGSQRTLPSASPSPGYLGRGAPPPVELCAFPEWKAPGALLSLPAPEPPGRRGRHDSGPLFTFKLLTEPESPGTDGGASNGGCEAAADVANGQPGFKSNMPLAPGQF
Summary of the method: as §1, with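 “counting. Ki by Cheng–Prusoff; pKi mean of 2–3 experiments in duplicate.” for “counting.”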

[5] = target: T4, 5-hydroxytryptamine receptor 1A (Homo sapiens) (UniProt P08908); assay: Agonist activity at recombinant human 5-HT1A receptor expressed in HeLa cell membranes assessed as induction of [35S]GTPgammaS binding preincubated for 20 mins followed by [35S]GTPgammaS addition measured after 30 mins by liquid scintillation counting method; type: functional
T4 sequence (whole entry): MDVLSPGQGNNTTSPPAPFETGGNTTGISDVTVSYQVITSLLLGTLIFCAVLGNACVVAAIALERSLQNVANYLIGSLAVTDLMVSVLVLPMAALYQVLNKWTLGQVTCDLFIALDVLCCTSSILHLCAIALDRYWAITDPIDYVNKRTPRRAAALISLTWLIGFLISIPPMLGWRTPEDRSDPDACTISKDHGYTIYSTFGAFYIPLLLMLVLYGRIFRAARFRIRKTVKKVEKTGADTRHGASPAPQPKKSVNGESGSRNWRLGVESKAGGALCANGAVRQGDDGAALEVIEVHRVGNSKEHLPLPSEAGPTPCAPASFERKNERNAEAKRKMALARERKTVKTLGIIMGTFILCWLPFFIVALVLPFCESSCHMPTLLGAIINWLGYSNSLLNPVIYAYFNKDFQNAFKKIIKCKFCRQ
Summary of the method: (§2)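 HeLa membranes with recombinant human 5-HT1A (50-70 µg protein) in 20 mM HEPES, 3 mM MgSO4, 120 mM NaCl, pH 7.4. Pre-incubated with 30 µM GDP and drug (0.01 nM–10 µM) for 20 min at 30 °C, then 200 pM [35S]GTPγS added for 30 min at 30 °C. Nonspecific binding defined with 10 µM GTPγS. Filtration and scintillation counting. Emax and pD2 taken from concentration–response fits.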

[6] = target: T5, 5-hydroxytryptamine receptor 1A (Homo sapiens, UniProt P08908); assay: Displacement of [3H]8-OH-DPAT from recombinant human 5-HT1A receptor expressed in HeLa cell membranes after 30 mins by TopCount liquid scintillation counting method; type: cell-based
T5 sequence (P08908 whole entry): T4 sequence (whole entry)

[7] = target: T4, 5-hydroxytryptamine receptor 1A (Homo sapiens); assay: Agonist activity at recombinant human 5-HT1A receptor expressed in HeLa cell membranes assessed as induction of [35S]GTPgammaS binding up to 10 uM preincubated for 20 mins followed by [35S]GTPgammaS addition measured after 30 mins by liquid scintillation counting method relative to serotonin; type: functional; summary of the method: as §2
[8] = Neuroprotective activity against oligomycin A-induced cell death in human SH-SY5Y cells assessed as increase in cell viability at 1 uM after 24 hrs by MTT assay; type: functional
Summary of the method: (§3)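 SH-SY5Y cells seeded at 10,000 cells/well and grown 24 h at 37 °C, 5% CO2. Then co-incubated 24 h with compound at 1 μM plus one insult: H2O2 195 μM, oligomycin A 30 μM or rotenone 75 μM. Viability read by MTT at 570 nm. Given as percent neuroprotection ± SD from three independent experiments.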

[9] = Neuroprotective activity against rotenone-induced cell death in human SH-SY5Y cells assessed as increase in cell viability at 1 uM after 24 hrs by MTT assay; type: functional; summary of the method: as §3
[10] = Apparent permeability from basolateral to apical side in MDCK2-MDR1 cells at 75 uM after 120 mins by UV-Visible spectrophotometric method; type: ADME, cell-based, Canis lupus familiaris, MDCK-II; conditions: dog, MDCK-MDR1
Summary of the method: (§4)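 MDCKII-MDR1 cells seeded at 100,000 cells/cm² on Transwell inserts (0.4 µm pores); monolayers with TEER 800 Ohm cm² used. Equilibrated 30 min at 37 °C in pH 7.4 bicarbonate/glucose transport medium. Receiver sampled after 120 min at 37 °C, 5% CO2, quantified by UV-Vis. Papp calculated from acceptor/initial concentration. Triplicate wells, three experiments.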

[11] = Neuroprotective activity against rotenone-induced cell death in human SH-SY5Y cells assessed as increase in cell viability at 0.1 uM after 24 hrs by MTT assay; type: functional
Summary of the method: (§5)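 SH-SY5Y cells seeded at 10,000 cells/well and grown 24 h at 37 °C, 5% CO2. Then co-incubated 24 h with compound at 0.1 μM plus one insult: H2O2 195 μM, oligomycin A 30 μM or rotenone 75 μM. Viability read by MTT at 570 nm. Given as percent neuroprotection ± SD from three independent experiments.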

[12] = Neuroprotective activity against H2O2-induced cell death in human SH-SY5Y cells assessed as increase in cell viability at 1 uM after 24 hrs by MTT assay; type: functional; summary of the method: as §3
[13] = Efflux ratio of apparent permeability from basolateral to apical over apical to basolateral side in MDCK2-MDR1 cells at 75 uM after 120 mins by UV-Visible spectrophotometric method; type: ADME, cell-based, Canis lupus familiaris; conditions: dog, MDCK-MDR1
[14] = Neuroprotective activity against oligomycin A-induced cell death in human SH-SY5Y cells assessed as increase in cell viability at 0.1 uM after 24 hrs by MTT assay; type: functional; summary of the method: as §5
Mus musculus = assay: Analgesic activity in Swiss CD1 mouse assessed reduction in formalin-induced inflammatory pain by measuring reduction in time spent in licking or biting formalin injected hind paw at 10 mg/kg, ip pretreated for 15 mins followed by formalin injection measured every 5 mins for 10 to 60 mins; type: functional, organism-based
Summary of the method: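 Male Swiss […] mice, 25-30 g. Dosed i.p. in saline with 10% DMSO (5 ml/kg) 15 min before 5% formalin (10 µl) into the right hind paw. […] 8-10 mice per group; mean ± SEM; two-way repeated-measures ANOVA with Bonferroni post hoc test; scored blind.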

[15] = Neuroprotective activity against H2O2-induced cell death in human SH-SY5Y cells assessed as increase in cell viability at 0.1 uM after 24 hrs by MTT assay; type: functional; summary of the method: as §5
[16] = Apparent permeability from apical to basolateral side in MDCK2-MDR1 cells at 75 uM after 120 mins by UV-Visible spectrophotometric method; type: ADME, cell-based, Canis lupus familiaris, MDCK-II; conditions: dog, MDCK-MDR1; summary of the method: as §4

Row | Compound | Ki [2] | Ki [3] | Ki [4] | pD2 [5] | Ki [6] | also measured
1 | CC[C@H]1/C=C/C=C/C[C@@H](C)[C@H](O)[C@@](C)(O)C(=O)[C@@H](C)[C@H](O)[C@@H](C)C(=O)[C@@H](C)[C@H](O)[C@@H](C)/C=C/C(=O)O[C@@H]2[C@H](C)[C@H](CC1)O[C@]1(CC[C@H](C)[C@H](C[C@@H](C)O)O1)[C@H]2C [OLIGOMYCIN] | – | – | – | – | – | IC50 at 24 h [1]: 29000 nM
2 | COc1ccccc1N1CCN(CCN2C(=O)CC3(CCCC3)CC2=O)CC1 | – | – | – | 9.27 | – | –
3 | C=C(C)[C@H]1Cc2c(ccc3c2O[C@@H]2COc4cc(OC)c(OC)cc4[C@@H]2C3=O)O1 [ROTENONE] | – | – | – | – | – | IC50 at 24 h [1]: 74100 nM
4 | OO [HYDROGEN PEROXIDE] | – | – | – | – | – | IC50 at 24 h [1]: 195000 nM
5 | COc1ccccc1N1CCN(CC2CSC3(CCCCC3)O2)CC1 (stereo not given) | 57.5 nM | 38.9 nM | 191 nM | – | 5.01 nM | –
6 | COc1ccccc1OCCNCC1CSC2(CCCCC2)S1 (stereo not given) | 186 nM | 34.7 nM | 195 nM | 9.58 | 0.933 nM | Activity [8]: 86%; Activity [9]: 66%; Papp B→A at 2 h, 75 µM [10]: 10.9 ×10⁻⁶ cm/s; Activity [11]: 62%; Activity [12]: 66%; efflux ratio at 2 h, 75 µM [13]: 0.98; Emax [7]: 74%; Activity [14]: 81%; IC50 at 24 h [1]: 51000 nM; Activity (Mus musculus): Active; Activity [15]: 83%; Papp A→B at 2 h, 75 µM [16]: 11.1 ×10⁻⁶ cm/s
7 | COc1ccccc1N1CCN(CC2CSC3(CCCCC3)S2)CC1 (stereo not given) | 200 nM | 100 nM | 407 nM | 8.61 | 3.02 nM | Emax [7]: 37%

Second part, led by results:

Row | Ki [2] | Ki [3] | Ki [4] | pD2 [5] | Ki [6] | Compound | also measured
8 | > 1000 nM | 1780 nM | > 1000 nM | – | – | COc1cccc(OC)c1OCCNCC1COC2(CCCCC2)O1 (stereo not given) | –
9 | 269 nM | 32.4 nM | 219 nM | – | 2.24 nM | COc1ccccc1OCCNCC1CSC2(CCCCC2)O1 (stereo not given) | –
10 | > 1000 nM | 550 nM | 977 nM | – | – | c1ccc(OCCNCC2COC3(CCCCC3)O2)cc1 (stereo not given) | –
11 | > 1000 nM | 123 nM | 550 nM | 8.27 | 1.55 nM | c1ccc(OCCNCC2CSC3(CCCCC3)S2)cc1 (stereo not given) | Emax [7]: 85%
12 | > 1000 nM | 214 nM | 437 nM | – | 22.9 nM | c1ccc(OCCNCC2CSC3(CCCCC3)O2)cc1 (stereo not given) | –
13 | – | – | – | 8.61 | – | COc1ccccc1N1CCN(CC2COC3(CCCCC3)O2)CC1 (stereo not given) | –
14 | 229 nM | 95.5 nM | 389 nM | – | – | COc1ccccc1OCCNCC1COC2(CCCCC2)O1 (stereo not given) | –
